Bioassay records deposited in PubChem BioAssay by several laboratories.
Hits are enriched below; roughly 4.5% of the tested compounds scored in any of these assays.
MrgX1 PAM = positive allosteric modulators of MrgX1, primary screen, HEK293 cells, Fluo-4 calcium flux; FDSS; stronger effect = higher value; B-score at 10 µM; 0.63% of 310,000 active;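 active means plate-corrected calcium response at least 3 library SD above typical, normal starting fluorescence, not activating the receptor alone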;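 further: compound read alongside a low EC10 to EC30 dose of BAM8-22 agonist; peak minus trough fluorescence over baseline measured at the second addition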
PHOSPHO1 inh = PubChem AID 1565 | recombinant PHOSPHO1, absorbance phosphatase assay | 1.1% of 290,000 active | inhibition, % at 13.3 µM; in the data active means inhibition above about 60%
Target sequence (Q8TCT1 whole entry, looked up): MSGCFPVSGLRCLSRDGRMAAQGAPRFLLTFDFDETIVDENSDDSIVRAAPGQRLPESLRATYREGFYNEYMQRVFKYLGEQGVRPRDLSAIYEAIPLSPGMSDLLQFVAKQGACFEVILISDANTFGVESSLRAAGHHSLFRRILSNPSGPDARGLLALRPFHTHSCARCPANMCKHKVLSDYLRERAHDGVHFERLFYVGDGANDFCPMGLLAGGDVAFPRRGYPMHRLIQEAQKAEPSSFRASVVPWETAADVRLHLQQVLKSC
MrgX1 agonist = agonists of human MrgX1 receptor, primary screen, HEK293 cells, Fluo-4 calcium flux. Mas-related G-protein coupled receptor member X1 (Homo sapiens), Q96LB2. 0.44% of 310,000 active. AID 588627, 2011. Fluo-4 calcium fluorescence, agonist mode; stronger effect = higher value. B-score at 10 µM;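 active means calcium response B-score plate-corrected fluorescence ratio at least 3 library SD, with starting fluorescence B-score inside 5 SD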
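System: HEK293 cells stably expressing human MrgX1 receptor; Dosing: test compound in the initial addition of three; Schedule: overnight plating, then 30 min 37 °C plus 30 min room-temperature dye loading; Detection: kinetic calcium dye fluorescence, Fluo-4 NW; Controls: per-plate positive and negative controls for Z′ factor.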
RGS4 inh = RGS4 inhibitors, primary screen, cell-based, HEK293 M3R inducible RGS4, calcium flux; Regulator of G-protein signaling 4 (Homo sapiens), P49798; Fluo-4 calcium flux; stronger effect = higher value; triggered by carbachol at its EC20; B-score at 10 µM; 0.45% of 310,000 active; AID 463165, 2010;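 active means B-score, a plate-corrected calcium signal, over three deviations above library mean, with baseline fluorescence within five deviations of library mean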;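 further: RGS4 expression induced by doxycycline in cells with stable M3 receptor; B-score is computed from the integrated fluorescence ratio over baseline after carbachol; higher B-score means a larger calcium signal and so more RGS4 inhibition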
Target sequence (P49798 whole entry, looked up): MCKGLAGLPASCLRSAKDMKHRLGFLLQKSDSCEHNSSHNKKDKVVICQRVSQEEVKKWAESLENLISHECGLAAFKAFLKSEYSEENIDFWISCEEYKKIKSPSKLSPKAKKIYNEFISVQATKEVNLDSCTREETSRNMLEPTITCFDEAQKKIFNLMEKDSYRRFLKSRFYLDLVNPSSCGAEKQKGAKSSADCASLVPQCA
RGS4 act = RGS4 potentiators or activators, primary screen, cell-based, HEK293 M3R inducible RGS4, calcium flux | carbachol calcium flux Fluo4; stronger effect = lower value | B-score at 10 µM | 0.92% of 310,000 active | AID 463111, 2010;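 active means B-score of the integrated calcium signal more than 4 SD below the library mean, with starting fluorescence not abnormally high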;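 further: negative B-score means reduced calcium response which marks RGS4 activation or potentiation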
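test system = M3R-expressing HEK293 line, RGS4 induced by doxycycline | probe or stimulus = carbachol at ECmax as muscarinic agonist stimulus | timing = dye loading 30 min 37 °C, buffer rest 30 min RT | signal = calcium dye Fluo4 fluorescence | evaluation = B score from integrated fluorescence ratio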
MrgX1 antagonist = antagonists of human MrgX1 receptor, primary screen, HEK293 cells, Fluo-4 calcium flux. Mas-related G-protein coupled receptor member X1 (Homo sapiens), Q96LB2. BAM8-22 antagonism; stronger effect = lower value. B-score at 10 µM. 1.3% of 310,000 active;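 active means calcium-response B-score plate-corrected more than 3 library SD below zero, starting fluorescence within 5 deviations, no agonist response on first addition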;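 further: peak minus trough fluorescence over baseline after final BAM8-22 challenge near maximal dose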
RGS4 block valid = enhanced carbachol calcium response, M3R/RGS4 cells, RGS4 inhibitor project, cell-based, validation screen, HEK293 M3R/RGS4, calcium flux | calcium response, % at 10 µM | 65% of 1,700 active | AID 492999, 2010 | shares compounds with RGS4 inh | carbachol calcium Fluo-4 fluorescence; carbachol added at its EC20; 0 = buffer wells, 100 = carbachol control;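 active means duplicate-averaged calcium response above the buffer-only control mean plus 5 SD of those controls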;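 further: integrated fluorescence ratio F max minus min over baseline F0; higher response in RGS4-induced cells means RGS4 inhibition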
RGS4 uninduced = carbachol calcium response in non-induced M3R cells, confirmation, counter-screen for RGS4 inhibitor project, cell-based, HEK293 M3R; shares compounds with RGS4 inh; activity (percent), % at 10 µM; AID 493000, 2010; 20% of 1,900 active; carbachol calcium Fluo-4; submaximal (EC20) carbachol stimulus; buffer wells 0%, carbachol control wells 100%; call rule not given here;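 further: RGS4 induction absent so cells express M3R without RGS4; higher means more calcium signal and flags a non-specific hit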
RGS4 inh ctr2 = second counter-screen for RGS4 inhibitors: non-induced cells without carbachol; shares compounds with RGS4 inh; calcium response (agonist-mode artifact), % at 10 µM; AID 493001; 22% of 1,900 active; HEK293 M3R/RGS4 non-induced, Fluo-4 calcium, no carbachol; normalised: buffer wells 0%, carbachol wells 100%;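 active means duplicate-averaged calcium rise in uninduced cells above buffer wells' mean plus 5 SD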
* marks the source's active call; other numbers are inactive results.

How did Cc1ncc(CO)c(/C=N/NC(=O)c2ccc(O)cc2)c1O do in these assays?
MrgX1 PAM: inactive; PHOSPHO1 inh: 3; MrgX1 agonist: inactive; RGS4 inh: inactive; RGS4 act: inactive; MrgX1 antagonist: inactive; RGS4 uninduced: inactive; RGS4 inh ctr2: 8.0%*

How did O=C1C2C3CCC(CC3)C2C(=O)N1c1ccccc1 (stereo not drawn) do in these assays?
MrgX1 PAM: inactive; PHOSPHO1 inh: 20; MrgX1 agonist: inactive; RGS4 inh: inactive; RGS4 act: inactive; MrgX1 antagonist: inactive

How did C/C(=N\N=C(/N)SC1CC(=O)N(c2cccc(Cl)c2)C1=O)c1cccs1 (stereo not drawn) do in these assays?
MrgX1 PAM: inactive; PHOSPHO1 inh: 0; MrgX1 agonist: inactive; RGS4 inh: inactive; RGS4 act: inactive; MrgX1 antagonist: inactive; RGS4 uninduced: inactive; RGS4 inh ctr2: inactive

What do the screens show for `CC1=NN(Cc2ccccc2)C(=O)C1C(c1ccc(Cl)cc1)C(C#N)C#N` (stereo not drawn)?
MrgX1 PAM: inactive; PHOSPHO1 inh: 1; MrgX1 agonist: inactive; RGS4 inh: inactive; RGS4 act: inactive; MrgX1 antagonist: inactive; RGS4 block valid: inactive; RGS4 uninduced: inactive; RGS4 inh ctr2: 7.0%*

How did COc1cc(/C=C2/C(=O)ON=C2c2ccccc2)ccc1O do in these assays?
MrgX1 PAM: inactive; PHOSPHO1 inh: -1; MrgX1 agonist: 28*; RGS4 inh: 11*; RGS4 act: inactive; MrgX1 antagonist: inactive; RGS4 block valid: 38%*; RGS4 uninduced: inactive; RGS4 inh ctr2: 97%*

What do the screens show for `Cc1ccc(Nc2nc(N)c3ccccc3n2)cc1C`?
MrgX1 PAM: inactive; PHOSPHO1 inh: 24; MrgX1 agonist: inactive; RGS4 inh: inactive; RGS4 act: inactive; MrgX1 antagonist: inactive; RGS4 block valid: inactive; RGS4 uninduced: inactive; RGS4 inh ctr2: inactive

What do the screens show for `Cc1cc2cc(C(c3nnnn3Cc3ccco3)N3CCc4ccccc43)c(=O)[nH]c2cc1C` (stereo not drawn)?
MrgX1 PAM: inactive; PHOSPHO1 inh: 43; MrgX1 agonist: inactive; RGS4 inh: 5.3*; RGS4 act: inactive; MrgX1 antagonist: inactive; RGS4 block valid: 13%*; RGS4 uninduced: inactive; RGS4 inh ctr2: inactive

What do the screens show for `COC(=O)c1cc(=O)n(CCc2ccccc2)c(=Nc2ccc(F)cc2)s1`?
MrgX1 PAM: inactive; PHOSPHO1 inh: 6; MrgX1 agonist: inactive; RGS4 inh: inactive; RGS4 act: inactive; MrgX1 antagonist: inactive

Results for Cc1c(C)c2ccc(OCC(=O)NCCCN3CCCC3=O)cc2oc1=O ?
MrgX1 PAM: inactive; PHOSPHO1 inh: 44; MrgX1 agonist: inactive; RGS4 inh: inactive; RGS4 act: inactive; MrgX1 antagonist: inactive

Results for COc1ccc(S(=O)(=O)N2CCCOC2CNC(=O)C(=O)NCCc2ccco2)cc1OC (stereo not drawn) ?
MrgX1 PAM: inactive; PHOSPHO1 inh: 41; MrgX1 agonist: inactive; RGS4 inh: inactive; RGS4 act: inactive; MrgX1 antagonist: inactive

What do the screens show for `CC(C)CNC(=O)c1cccc(NC(=O)CSc2ccccc2)c1`?
MrgX1 PAM: inactive; PHOSPHO1 inh: 6; MrgX1 agonist: inactive; RGS4 inh: inactive; RGS4 act: inactive; MrgX1 antagonist: inactive

Results for COc1ccc(NC(=O)CN2CCN(c3ccc(F)cc3)CC2)cc1 ?
MrgX1 PAM: inactive; PHOSPHO1 inh: 42; MrgX1 agonist: inactive; RGS4 inh: inactive; RGS4 act: inactive; MrgX1 antagonist: inactive

How did COC(=O)/C=C/S(=O)(=O)c1ccc(NC(C)=O)cc1 do in these assays?
MrgX1 PAM: inactive; PHOSPHO1 inh: 1; MrgX1 agonist: inactive; RGS4 inh: 6*; RGS4 act: inactive; MrgX1 antagonist: inactive; RGS4 block valid: 54%*; RGS4 uninduced: 38%*; RGS4 inh ctr2: 13%*

How did O=c1oc2ccccc2c(O)c1/C=C1\C=Nc2ccccc21 do in these assays?
MrgX1 PAM: inactive; PHOSPHO1 inh: 12; MrgX1 agonist: inactive; RGS4 inh: 22*; RGS4 act: inactive; MrgX1 antagonist: inactive; RGS4 block valid: 66%*; RGS4 uninduced: inactive; RGS4 inh ctr2: 48%*

How did Cc1cc2cc(C(c3nnnn3Cc3ccccc3)N3CCc4ccccc43)c(=O)[nH]c2cc1C (stereo not drawn) do in these assays?
MrgX1 PAM: inactive; PHOSPHO1 inh: 23; MrgX1 agonist: inactive; RGS4 inh: inactive; RGS4 act: inactive; MrgX1 antagonist: inactive; RGS4 uninduced: inactive; RGS4 inh ctr2: 7.0%*

How did COc1ccc(C2=NN(CN3C(=O)C(=O)c4ccccc43)C(c3ccc(Br)cc3)C2)cc1 (stereo not drawn) do in these assays?
MrgX1 PAM: inactive; PHOSPHO1 inh: 11; MrgX1 agonist: inactive; RGS4 inh: 11*; RGS4 act: inactive; MrgX1 antagonist: inactive; RGS4 block valid: 38%*; RGS4 uninduced: 42%*; RGS4 inh ctr2: inactive

Results for Cc1cc(Nc2ccccc2)n2nc(C)c(-c3ccccc3)c2n1 ?
MrgX1 PAM: inactive; PHOSPHO1 inh: -6; MrgX1 agonist: inactive; RGS4 inh: inactive; RGS4 act: inactive; MrgX1 antagonist: inactive; RGS4 block valid: inactive; RGS4 uninduced: inactive; RGS4 inh ctr2: inactive

What do the screens show for `O=C(C1CCN(S(=O)(=O)c2cccs2)CC1)N1CCc2ccccc2C1`?
MrgX1 PAM: inactive; PHOSPHO1 inh: -8; MrgX1 agonist: inactive; RGS4 inh: inactive; RGS4 act: inactive; MrgX1 antagonist: inactive

What do the screens show for `COc1ccc(C(=O)Nc2ccc(O)c3ccccc23)cc1OC`?
MrgX1 PAM: inactive; MrgX1 agonist: inactive; RGS4 inh: inactive; RGS4 act: inactive; MrgX1 antagonist: inactive

Results for Nc1nnnn1/N=C/c1cc(Cl)ccc1O ?
MrgX1 PAM: inactive; PHOSPHO1 inh: 37; MrgX1 agonist: inactive; RGS4 inh: inactive; RGS4 act: inactive; MrgX1 antagonist: inactive
